Source: ChEMBL document CHEMBL4261487, “Small structural changes of the imidazopyridine diacylglycerol acyltransferase 2 (DGAT2) inhibitors produce an improved safety profile” (Medchemcomm, 2017)
Converted amounts (≈) assume the structure as drawn. Values belong to the molecule of their own block, whether it stands above or below them.

Tests used:
Rattus norvegicus = experiment: In vivo DGAT2 inhibition in po dosed sucrose-fed rat assessed as decrease in plasma triglyceride levels after 2 hrs; assay type: functional, organism-based
How it was run: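 Rats fed a high-sucrose diet, single oral dose of test article or vehicle; plasma TG measured in tail-vein blood 2 h post dose; n = 7–8 per group; results as percent change from vehicle group, one-way ANOVA with Dunnett's test.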

UGT = experiment: (§1) Drug metabolism in human liver microsomes assessed as UGT-mediated glucuronidation by measuring clearance rate; assay type: ADME; conditions: liver microsomes, read-out: CLH
CYP3A4 = CYP3A4 (Homo sapiens, UniProt P08684); experiment: (§2) Drug metabolism in human liver microsomes assessed as CYP3A4-mediated oxidative metabolism by measuring clearance rate; assay type: ADME; conditions: liver microsomes, read-out: CLH
CYP3A4, sequence (P08684 whole entry): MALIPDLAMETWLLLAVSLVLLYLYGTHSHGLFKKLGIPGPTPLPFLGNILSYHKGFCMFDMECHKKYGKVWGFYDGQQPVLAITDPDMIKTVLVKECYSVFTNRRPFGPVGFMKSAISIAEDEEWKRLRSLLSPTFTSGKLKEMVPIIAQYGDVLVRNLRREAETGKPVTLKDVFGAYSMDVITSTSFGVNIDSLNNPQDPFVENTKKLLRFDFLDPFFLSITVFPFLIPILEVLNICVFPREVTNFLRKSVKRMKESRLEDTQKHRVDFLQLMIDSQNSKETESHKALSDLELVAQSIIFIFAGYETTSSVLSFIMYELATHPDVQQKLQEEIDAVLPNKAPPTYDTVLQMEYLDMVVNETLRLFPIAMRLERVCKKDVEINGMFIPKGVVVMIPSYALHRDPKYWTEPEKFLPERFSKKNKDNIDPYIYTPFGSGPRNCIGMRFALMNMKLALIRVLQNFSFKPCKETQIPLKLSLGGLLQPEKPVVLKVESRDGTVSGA

[1] = target: T1, Diacylglycerol O-acyltransferase 2 (Homo sapiens, UniProt Q96PD7); experiment: Inhibition of human DGAT2
T1 sequence (Q96PD7 whole entry): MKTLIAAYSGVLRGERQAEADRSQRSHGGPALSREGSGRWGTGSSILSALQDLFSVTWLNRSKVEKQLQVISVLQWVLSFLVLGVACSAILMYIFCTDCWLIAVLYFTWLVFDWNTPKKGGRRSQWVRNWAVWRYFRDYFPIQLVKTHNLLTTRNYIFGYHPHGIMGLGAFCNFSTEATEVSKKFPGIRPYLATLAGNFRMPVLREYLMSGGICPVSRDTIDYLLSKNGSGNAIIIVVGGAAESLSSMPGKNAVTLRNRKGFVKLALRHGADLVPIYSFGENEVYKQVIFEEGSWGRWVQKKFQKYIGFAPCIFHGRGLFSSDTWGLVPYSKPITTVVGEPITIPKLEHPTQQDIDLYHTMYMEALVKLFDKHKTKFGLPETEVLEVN
How it was run: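 IC50 against human DGAT2 in an enzymatic assay, reported as the geometric mean of at least three replicates with SEM.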

[2] = as §1; assay type: ADME; conditions: microsomes
Cytochrome P450 3A4 [3] = target: T2, Cytochrome P450 3A4 (Homo sapiens, UniProt P08684); experiment: as §2; assay type: ADME; conditions: microsomes
T2 sequence (P08684 whole entry): as the sequence (P08684 whole entry) above

[4] = target: T3, Diacylglycerol O-acyltransferase 2 (Rattus norvegicus, UniProt Q5FVP8); experiment: Inhibition of rat DGAT2
T3 sequence (Q5FVP8 whole entry): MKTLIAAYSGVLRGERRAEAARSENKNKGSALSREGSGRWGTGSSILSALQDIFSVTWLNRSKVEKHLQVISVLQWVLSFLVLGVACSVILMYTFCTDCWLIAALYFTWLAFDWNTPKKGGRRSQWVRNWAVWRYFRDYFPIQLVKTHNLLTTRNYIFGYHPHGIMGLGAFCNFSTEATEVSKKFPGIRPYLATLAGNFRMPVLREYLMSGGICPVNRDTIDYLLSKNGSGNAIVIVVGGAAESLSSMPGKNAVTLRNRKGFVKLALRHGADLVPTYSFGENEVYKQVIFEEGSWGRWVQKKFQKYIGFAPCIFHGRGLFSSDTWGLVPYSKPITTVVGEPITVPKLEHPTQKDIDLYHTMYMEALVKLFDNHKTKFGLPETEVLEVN

[5] = target: T4, Diacylglycerol O-acyltransferase 2 (Canis lupus familiaris, UniProt A0A8I3NDW2); experiment: Inhibition of dog DGAT2
T4 sequence (A0A8I3NDW2 whole entry): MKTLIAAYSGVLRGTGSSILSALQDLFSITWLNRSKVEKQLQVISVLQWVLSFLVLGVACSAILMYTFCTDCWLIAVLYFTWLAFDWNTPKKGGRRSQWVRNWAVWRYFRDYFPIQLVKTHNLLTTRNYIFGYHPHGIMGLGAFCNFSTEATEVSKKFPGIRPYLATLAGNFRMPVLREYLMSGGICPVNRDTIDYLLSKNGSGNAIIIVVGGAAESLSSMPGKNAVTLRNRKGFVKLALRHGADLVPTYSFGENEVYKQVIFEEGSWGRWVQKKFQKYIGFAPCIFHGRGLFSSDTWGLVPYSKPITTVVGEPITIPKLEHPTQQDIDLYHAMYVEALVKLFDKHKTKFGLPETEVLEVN

[6] = target: T5, Diacylglycerol O-acyltransferase 1 (Homo sapiens, UniProt O75907); experiment: Inhibition of DGAT1 (unknown origin)
T5 sequence (O75907 whole entry): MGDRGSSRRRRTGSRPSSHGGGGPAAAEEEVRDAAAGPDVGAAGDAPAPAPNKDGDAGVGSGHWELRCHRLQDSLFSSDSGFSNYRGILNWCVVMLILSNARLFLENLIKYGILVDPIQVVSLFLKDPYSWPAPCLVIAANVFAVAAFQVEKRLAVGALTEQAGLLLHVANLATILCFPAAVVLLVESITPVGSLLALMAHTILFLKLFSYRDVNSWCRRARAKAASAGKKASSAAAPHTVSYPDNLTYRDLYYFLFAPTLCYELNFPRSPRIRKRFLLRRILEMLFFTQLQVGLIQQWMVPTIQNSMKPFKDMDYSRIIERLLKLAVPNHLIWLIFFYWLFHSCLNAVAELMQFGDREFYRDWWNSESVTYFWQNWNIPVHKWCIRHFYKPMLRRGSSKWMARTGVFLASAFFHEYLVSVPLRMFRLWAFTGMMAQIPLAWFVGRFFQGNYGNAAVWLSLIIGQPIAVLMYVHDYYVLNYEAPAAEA

[7] = Apparent intrinsic clearance in human hepatocytes assessed per million cells; assay type: ADME, cell-based, Hepatocyte
[8] = Apparent intrinsic clearance in rat hepatocytes assessed per million cells; assay type: ADME, cell-based, Hepatocyte
[9] = Apparent intrinsic clearance in dog hepatocytes assessed per million cells; assay type: ADME, cell-based, Canis lupus familiaris, Hepatocyte
[10] = Drug metabolism in human liver microsomes assessed as fraction of UGT-mediated glucuronidation preincubated for 5 mins followed by addition of NADPH regenerating system and measured after 2.5 to 60 mins; assay type: ADME
How it was run: (§3)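 Fractions of metabolism attributed to CYP oxidation and UGT glucuronidation were derived from human liver microsomal incubations. For the glucuronidation arm, microsomes were supplemented with the UGT cofactor UDP-glucuronic acid.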

Cytochrome P450 3A4 [11] = target: T2, Cytochrome P450 3A4; experiment: Drug metabolism in human liver microsomes assessed as fraction of CYP3A4-mediated oxidative metabolism preincubated for 5 mins followed by addition of NADPH regenerating system and measured after 2.5 to 60 mins; assay type: ADME; how it was run: as §3
[12] = Apparent permeability of the compound at pH 7.4; assay type: ADME; conditions: not told
[13] = Thermodynamic solubility of the compound at pH 6.5; assay type: physicochemical; conditions: buffer, read-out: Therm_solubility
[14] = Fraction unbound in rat plasma; assay type: ADME, cell-free
[15] = Fraction unbound in dog plasma; assay type: ADME, cell-free, Canis lupus familiaris
[16] = Half life in beagle dog at 1 mg/kg, iv; assay type: ADME, organism-based, Canis lupus familiaris; conditions: in vivo
[17] = Half life in beagle dog at 5 mg/kg, po; assay type: ADME, organism-based, Canis lupus familiaris; conditions: in vivo
[18] = Plasma clearance in beagle dog at 1 mg/kg, iv; assay type: ADME, organism-based, Canis lupus familiaris
[19] = Volume of distribution at steady state in beagle dog at 1 mg/kg, iv; assay type: ADME, organism-based, Canis lupus familiaris; conditions: in vivo, read-out: Vdss
How it was run: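 Male Beagle dogs, single iv dose, crystalline form of compound; value is the mean of two experiments.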

[20] = Oral bioavailability in beagle dog at 5 mg/kg; assay type: ADME, organism-based, Canis lupus familiaris; conditions: in vivo
Canis familiaris [21] = experiment: Unbound Cmax in beagle dog at 10 mg/kg, po qd administered for 1 month; assay type: ADME, organism-based, Canis lupus familiaris; conditions: in vivo
How it was run: (§4)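 Beagle dogs were dosed orally once daily in a 14-day exploratory study or 1-month toxicity studies. Steady-state systemic exposure over the 24 h dosing interval is reported as the mean of male and female values combined.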

[22] = Ratio of Cmax in beagle dog at 10 mg/kg, po qd administered for 1 month to IC50 for in vitro inhibition of dog DGAT2; assay type: organism-based, Canis lupus familiaris; conditions: in vivo
How it was run: (§5)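 One-month toxicity study in Beagle dogs with N = 2/sex/dose. Plasma exposure at each dose level was referenced to the dog DGAT2 enzymatic IC50, reported as the geometric mean of at least three replicates.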

Canis familiaris [23] = experiment: Unbound AUC in beagle dog at 10 mg/kg, po qd administered for 1 month; assay type: ADME, organism-based, Canis lupus familiaris; conditions: in vivo; how it was run: as §4
Canis familiaris [24] = experiment: In vivo inhibition of DGAT2 in beagle dog assessed as coverage of in vitro IC50 for dog DGAT2 at 10 mg/kg, po qd administered for 1 month; assay type: functional, Canis lupus familiaris; design: scale not given: the % may be the effect or the level left
How it was run: (§6)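 Beagle dogs, once-daily oral dosing for 14 days or 1 month; systemic exposure with sexes combined; coverage is the average % above dog DGAT2 IC50 at steady state over the 24 h dosing interval.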

Canis familiaris [25] = experiment: Unbound Cmax in beagle dog at 3 mg/kg, po qd administered for 1 month; assay type: ADME, organism-based, Canis lupus familiaris; conditions: in vivo
How it was run: (§7)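 One-month dog toxicity study with once-daily oral dosing. Toxicity groups were 2/sex/dose, and unbound peak exposure was taken from toxicokinetic sampling.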

Canis familiaris [26] = experiment: Unbound Cmax in beagle dog at 30 mg/kg, po qd administered for 1 month; assay type: ADME, organism-based, Canis lupus familiaris; conditions: in vivo; how it was run: as §7
[27] = Ratio of Cmax in beagle dog at 3 mg/kg, po qd administered for 1 month to IC50 for in vitro inhibition of dog DGAT2; assay type: organism-based, Canis lupus familiaris; conditions: in vivo; how it was run: as §5
[28] = Ratio of Cmax in beagle dog at 30 mg/kg, po qd administered for 1 month to IC50 for in vitro inhibition of dog DGAT2; assay type: organism-based, Canis lupus familiaris; conditions: in vivo; how it was run: as §5
Canis familiaris [29] = experiment: Unbound AUC in beagle dog at 3 mg/kg, po qd administered for 1 month; assay type: ADME, organism-based, Canis lupus familiaris; conditions: in vivo; how it was run: as §4
Canis familiaris [30] = experiment: Unbound AUC in beagle dog at 30 mg/kg, po qd administered for 1 month; assay type: ADME, organism-based, Canis lupus familiaris; conditions: in vivo; how it was run: as §4
Canis familiaris [31] = experiment: In vivo inhibition of DGAT2 in beagle dog assessed as coverage of in vitro IC50 for dog DGAT2 at 3 mg/kg, po qd administered for 1 month; assay type: functional, Canis lupus familiaris; design: scale not given: the % may be the effect or the level left; how it was run: as §6
Canis familiaris [32] = experiment: In vivo inhibition of DGAT2 in beagle dog assessed as coverage of in vitro IC50 for dog DGAT2 at 30 mg/kg, po qd administered for 1 month; assay type: functional, Canis lupus familiaris; design: scale not given: the % may be the effect or the level left; how it was run: as §6
Canis familiaris [33] = experiment: Toxicity in beagle dog at 3 to 30 mg/kg, po qd administered for 1 month; assay type: organism-based, Canis lupus familiaris; conditions: in vivo

SMILES: CC(c1nc2cnc(N3CCC[C@@H](C(=O)N4CCCC4)C3)nc2[nH]1)n1cc(Cl)cn1 (single isomer, unassigned; diastereomer 1) [listing 1 of 2 here]
- inhibition (Rattus norvegicus): Dose-dependent effect

SMILES: CC(C)(c1nc2ccc(N3CCC[C@@H](C(=O)N4CCCC4)C3)nc2[nH]1)n1cc(Cl)cn1
- microsomal CLint (CYP3A4): 35.4 µL/min/mg

SMILES: CC(c1nc2cnc(N3CCC[C@@H](C(=O)N4CCCC4)C3)nc2[nH]1)n1cc(Cl)cn1 (single isomer, unassigned; diastereomer 2)
- IC50 [1]: 37 nM
- microsomal CLint (UGT): 15.2 µL/min/mg
- microsomal CLint (CYP3A4): 21.5 µL/min/mg

Further lines, with some results ahead:

- microsomal CLint (UGT): 7.6 µL/min/mg
- microsomal CLint (CYP3A4): 26 µL/min/mg
SMILES: C[C@H](c1nc2ccc(N3CCC[C@@H](C(=O)N4CCCC4)C3)nc2[nH]1)n1cc(Cl)cn1

- IC50 [1]: 26 nM
- CLH [2]: 20.3 µL/min/mg
- CLH (Cytochrome P450 3A4 [3]): 23.5 µL/min/mg
- IC50 [4]: 241 nM
- IC50 [5]: 53 nM
- IC50 [6]: > 50000 nM
- CLH(app) [7]: 13.1 µL/min
- CLH(app) [8]: 12 µL/min
- CLH(app) [9]: < 8 µL/min
- Ratio [10]: 0.52
- Ratio (Cytochrome P450 3A4 [11]): 0.48
- Papp [12]: 16.2 ×10⁻⁶ cm/s
- solubility thermodynamic [13]: 53 µg/mL (≈ 124 µM)
- fraction unbound [14]: 0.18
- fraction unbound [15]: 0.25
- half-life [16]: 1.1 h
- half-life [17]: 3.8 h
- clearance [18]: 7.3 mL/min/kg
- Vd [19]: 0.58 L/kg
- bioavailability [20]: 32%
- fCmax (Canis familiaris [21]): 487 nM
- Ratio [22]: 9
- fAUC (Canis familiaris [23]): 540 ng·h/mL
- fCmax (Canis familiaris [25]): 140 nM
- fCmax (Canis familiaris [26]): 1760 nM
- Ratio [27]: 3
- Ratio [28]: 33
- fAUC (Canis familiaris [29]): 149 ng·h/mL
- fAUC (Canis familiaris [30]): 1560 ng·h/mL
SMILES: CC(c1nc2cnc(N3CCC[C@@H](C(=O)N4CCCC4)C3)nc2[nH]1)n1cc(Cl)cn1 (single isomer, unassigned; diastereomer 1) [listing 2 of 2 here]
- Activity (Canis familiaris [24]): 50%
- Activity (Canis familiaris [31]): 21%
- Activity (Canis familiaris [32]): 74%
- Activity (Canis familiaris [33]): Non-Toxic
